Results: ChEMBL document CHEMBL4732206, “Novel diaryl-2H-azirines: Antitumor hybrids for dual-targeting tubulin and DNA” (Eur J Med Chem, 2021)
Active and inactive are the calls of the source. No cut-off for these calls is given here.

Legend:
[1] = tested on: A2780; test: Antiproliferative activity against human A2780 cells assessed as reduction in cell viability incubated for 48 hrs by MTT assay; type: functional, cell-based; settings: A2780, 48 h
Method in brief: (§1)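 Cells were grown in DMEM with 10% FBS and penicillin/streptomycin at 37 °C and 5% CO2. They were seeded for 24 h, then treated with graded concentrations for 48 h. MTT (5 mg/mL) was added for a further 4 h at 37 °C. Formazan was dissolved in DMSO and absorbance read at 570 nm. IC50 was taken from the concentration-response curve.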

[2] = tested on: HeLa; test: Antiproliferative activity against human HeLa cells assessed as reduction in cell viability incubated for 48 hrs by MTT assay; type: functional, cell-based; method in brief: as §1
[3] = Inhibition of pig brain tubulin polymerization by spectrophotometry; set-up: species or system Sus scrofa
[4] = biological target: Tubulin (Homo sapiens) (UniProt P68371+Q9H4B7+P0DPH7+P68366+Q13509+Q71U36+P04350+Q3ZCM7+P07437+P68363+Q9BQE3+Q6PEY2+Q13885+Q9BVA1+Q9BUF5); test: Inhibition of tubulin polymerization in human HeLa cells assessed as shrink in cell border at 100 to 200 nM incubated for overnight by DAPI staining based immunofluorescence assay; settings: dose 100-200 nM
Method in brief: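 HeLa cells were treated overnight with a range of concentrations or DMSO. Cells were fixed in methanol, permeabilized with 0.1% Triton X-100 and blocked in 3% BSA for 1 h. They were stained with α-tubulin monoclonal antibody overnight at 4 °C, then Alexa 488 secondary antibody, with DAPI counterstain for 10 min. Images were taken by confocal microscopy.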

[5] = tested on: HeLa; test: Induction of apoptosis in human HeLa cells assessed as viable cells at 1 uM incubated for 48 hrs by annexin-V-FITC and PI staining based flow cytometry analysis (reference value: 97.34 %); type: functional; settings: read-out: Activity
[6] = tested on: HeLa; test: Induction of apoptosis in human HeLa cells assessed as late apoptotic cells at 1 uM incubated for 48 hrs by annexin-V-FITC and PI staining based flow cytometry analysis (reference value: 0.23 %); type: functional
[7] = tested on: HeLa; test: Induction of apoptosis in human HeLa cells assessed as viable cells at 2 uM incubated for 48 hrs by annexin-V-FITC and PI staining based flow cytometry analysis (reference value: 97.34 %); type: functional; settings: read-out: Activity
[8] = tested on: HeLa; test: Induction of apoptosis in human HeLa cells assessed as early apoptotic cells at 2 uM incubated for 48 hrs by annexin-V-FITC and PI staining based flow cytometry analysis (reference value: 2.25 %); type: functional
[9] = tested on: HeLa; test: Induction of apoptosis in human HeLa cells assessed as necrotic cells at 2 uM incubated for 48 hrs by annexin-V-FITC and PI staining based flow cytometry analysis (reference value: 0.18 %); type: functional
[10] = tested on: HeLa; test: Induction of apoptosis in human HeLa cells assessed as viable cells at 4 uM incubated for 48 hrs by annexin-V-FITC and PI staining based flow cytometry analysis (reference value: 97.34 %); type: functional; settings: read-out: Activity
[11] = tested on: HeLa; test: Induction of apoptosis in human HeLa cells assessed as early apoptotic cells at 4 uM incubated for 48 hrs by annexin-V-FITC and PI staining based flow cytometry analysis (reference value: 2.25 %); type: functional
[12] = tested on: HeLa; test: Induction of apoptosis in human HeLa cells assessed as late apoptotic cells at 4 uM incubated for 48 hrs by annexin-V-FITC and PI staining based flow cytometry analysis (reference value: 0.23 %); type: functional
[13] = tested on: HeLa; test: Induction of apoptosis in human HeLa cells assessed as necrotic cells at 4 uM incubated for 48 hrs by annexin-V-FITC and PI staining based flow cytometry analysis (reference value: 0.18 %); type: functional
[14] = tested on: HeLa; test: Induction of apoptosis in human HeLa cells assessed as viable cells at 8 uM incubated for 48 hrs by annexin-V-FITC and PI staining based flow cytometry analysis (reference value: 97.34 %); type: functional; settings: read-out: Activity
[15] = tested on: HeLa; test: Induction of apoptosis in human HeLa cells assessed as early apoptotic cells at 8 uM incubated for 48 hrs by annexin-V-FITC and PI staining based flow cytometry analysis (reference value: 2.25 %); type: functional
[16] = tested on: HeLa; test: Induction of apoptosis in human HeLa cells assessed as necrotic cells at 8 uM incubated for 48 hrs by annexin-V-FITC and PI staining based flow cytometry analysis (reference value: 0.18 %); type: functional
[17] = tested on: HeLa; test: Induction of cell cycle arrest in human HeLa cells assessed as increase in accumulation of cells at G2/M phase incubated for 24 hrs by PI staining based flow cytometry analysis; type: functional; settings: dose 0.4-3.2 µM
Method in brief: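 HeLa cells were grown for 24 h, then treated with graded concentrations or DMSO for 24 h. Cells were fixed in 75% ethanol at −20 °C overnight, treated with RNase A and stained with PI in PBS in the dark at room temperature. DNA content was measured by flow cytometry.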

[18] = tested on: HeLa; test: Induction of cell cycle arrest in human HeLa cells assessed as upregulation of p-histone-H3 protein expression at 0.8 to 3.2 uM by Western blot analysis; type: functional, cell-based; settings: dose 0.8-3.2 µM
Method in brief: (§2)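 HeLa cells were treated with graded concentrations or DMSO, washed in PBS and lysed. Protein was measured by BCA, separated by SDS-PAGE and transferred to PVDF. Membranes were blocked in 5% BSA/TBST, incubated with primary antibodies overnight at 4 °C, then with HRP secondary antibodies. Bands were detected by chemiluminescence.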

[19] = tested on: HeLa; test: Induction of cell cycle arrest in human HeLa cells assessed as upregulation of BubR1 protein expression at 0.8 to 3.2 uM by Western blot analysis; type: functional, cell-based; settings: dose 0.8-3.2 µM; method in brief: as §2
[20] = tested on: HeLa; test: Inhibition of colony formation in human HeLa cells incubated for 48 hrs followed by replacement with fresh medium and further incubation for 7 to 10 days by gentian violet staining based assay; type: functional, cell-based; settings: dose 0.5-8 µM
Method in brief: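 HeLa cells in six-well plates were grown for 24 h at 37 °C, then treated with graded concentrations or DMSO for 48 h. Medium was replaced with fresh medium for a further 7–10 days. Colonies were stained with gentian violet for 30 min, washed with PBS and counted relative to control.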

[21] = tested on: A2780; test: Antitumor activity against human A2780 cells xenografted in Balb/c mouse assessed as tumor growth inhibition administered every two days by caliper analysis; type: functional; settings: dose 25-50 mg/kg
Method in brief: (§3)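 Nude mice carried A2780 cells implanted in PBS in the right flank. When tumors reached 100 mm³, mice were randomized into four groups (n = 10): vehicle, 25 or 50 mg/kg test compound, and PTX 10 mg/kg. Dosing was every two days; vehicle was 10% castor oil and 10% DMSO in PBS. Volume (π/6 × length × width²) and body weight were measured by caliper and scale at each dose. Tumors were excised and weighed at the end.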

[22] = tested on: A2780; test: Antitumor activity against human A2780 cells xenografted in Balb/c mouse assessed as reduction in tumor weight at 25 to 50 mg/kg administered every two days; type: functional, organism-based; settings: dose 25-50 mg/kg; method in brief: as §3
[23] = tested on: Jurkat; test: Induction of DNA damage in human Jurkat cells assessed as increase in tail moment at 100 to 400 nM incubated for 48 hrs by comet assay; type: functional, cell-based; settings: dose 100-400 nM
Method in brief: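 Jurkat cells were exposed to graded concentrations, MMC 200 nM positive control or DMSO for 48 h at 37 °C, with work done in darkness. Cells were embedded in LM agarose on comet slides and lysed for 2 h at 4 °C. Slides were unwound in 1 mM EDTA/200 mM NaOH for 30 min, electrophoresed at 25 V for 15 min, stained with ethidium bromide and imaged by fluorescence microscopy. Tail moment was scored.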

IC50 [1]: 160 nM
IC50 [2]: 870 nM
IC50 [3]: 3300 nM
inhibition [4]: Active
Structure (SMILES): COc1ccc(C2N=C2c2cc(OC)c(OC)c(OC)c2)cc1F (stereo not drawn)
viability at 1 µM [5]: 95.5%
Activity [6]: 1.38%
viability at 2 µM [7]: 74.7%
Activity [8]: 18.98%
Activity [9]: 0.65%
viability at 4 µM [10]: 63.5%
Activity [11]: 28.43%
Activity [12]: 7.52%
Activity [13]: 0.56%
viability at 8 µM [14]: 39.6%
Activity [15]: 50.47%
Activity [16]: 2.14%
Activity [17]: Dose-dependent effect
Activity [18]: Active
Activity [19]: Active
inhibition [20]: Dose-dependent effect
TGI [21]: Dose-dependent effect
Activity [22]: Active
Activity [23]: Active
